Laboratory results taken from the M2OR odorant receptor database.
Residue numbers refer to the chain shown, from its start.

Assays:
Details in all cases: stereoisomer not certain
O10H2 = system: T1, O10H2
T1 sequence (whole entry): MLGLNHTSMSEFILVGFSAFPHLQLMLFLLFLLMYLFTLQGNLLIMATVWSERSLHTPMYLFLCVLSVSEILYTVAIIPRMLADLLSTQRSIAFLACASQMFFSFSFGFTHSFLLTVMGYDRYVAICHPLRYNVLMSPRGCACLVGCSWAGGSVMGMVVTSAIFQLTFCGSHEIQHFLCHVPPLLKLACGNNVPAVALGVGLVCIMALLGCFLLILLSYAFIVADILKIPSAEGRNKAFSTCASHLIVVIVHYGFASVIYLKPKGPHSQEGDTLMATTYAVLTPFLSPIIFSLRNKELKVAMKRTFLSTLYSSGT
How it was run: (§1)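 Each entry records the cell line, G-protein, co-transfected protein and tags used. Methods varied with the source, often transient luciferase assays in mammalian cell lines. A receptor–molecule pair is called responsive (active) if the original authors judged its signal statistically different from baseline and non-responsive (inactive) otherwise.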

O10H3 R54H = system: T2, O10H3 R54H
T2 sequence (whole entry): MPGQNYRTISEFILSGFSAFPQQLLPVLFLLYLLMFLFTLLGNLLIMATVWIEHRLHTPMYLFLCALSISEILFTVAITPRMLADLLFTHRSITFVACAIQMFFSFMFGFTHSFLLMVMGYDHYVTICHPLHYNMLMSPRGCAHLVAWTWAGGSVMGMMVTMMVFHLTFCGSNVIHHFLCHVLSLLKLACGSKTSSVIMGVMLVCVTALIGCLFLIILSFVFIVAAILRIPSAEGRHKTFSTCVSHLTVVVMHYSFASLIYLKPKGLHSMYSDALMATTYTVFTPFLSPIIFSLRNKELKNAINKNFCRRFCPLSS
How it was run: as §1

O10H4 I50V = system: T3, O10H4 I50V
T3 sequence (whole entry): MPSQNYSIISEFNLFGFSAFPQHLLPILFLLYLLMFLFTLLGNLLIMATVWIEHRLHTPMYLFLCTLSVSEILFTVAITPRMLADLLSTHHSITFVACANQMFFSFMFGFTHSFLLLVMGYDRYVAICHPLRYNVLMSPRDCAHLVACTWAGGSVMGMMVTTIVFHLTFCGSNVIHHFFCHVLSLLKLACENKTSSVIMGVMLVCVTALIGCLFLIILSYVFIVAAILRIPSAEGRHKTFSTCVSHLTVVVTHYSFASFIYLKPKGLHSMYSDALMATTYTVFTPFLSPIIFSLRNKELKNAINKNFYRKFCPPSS
How it was run: as §1

O10H5 S268Y = system: T4, O10H5 S268Y
T4 sequence (whole entry): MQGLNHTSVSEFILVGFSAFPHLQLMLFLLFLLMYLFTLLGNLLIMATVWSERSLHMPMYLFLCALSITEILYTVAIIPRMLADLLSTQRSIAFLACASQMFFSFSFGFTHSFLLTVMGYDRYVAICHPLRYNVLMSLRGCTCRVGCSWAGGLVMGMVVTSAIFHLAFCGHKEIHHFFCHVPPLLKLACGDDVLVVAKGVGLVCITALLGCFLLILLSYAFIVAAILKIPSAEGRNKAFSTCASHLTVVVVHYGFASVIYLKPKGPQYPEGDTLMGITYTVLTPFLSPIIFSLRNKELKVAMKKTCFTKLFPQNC
How it was run: as §1

O10J1 M62I I103M = system: T5, O10J1 M62I I103M
T5 sequence (whole entry): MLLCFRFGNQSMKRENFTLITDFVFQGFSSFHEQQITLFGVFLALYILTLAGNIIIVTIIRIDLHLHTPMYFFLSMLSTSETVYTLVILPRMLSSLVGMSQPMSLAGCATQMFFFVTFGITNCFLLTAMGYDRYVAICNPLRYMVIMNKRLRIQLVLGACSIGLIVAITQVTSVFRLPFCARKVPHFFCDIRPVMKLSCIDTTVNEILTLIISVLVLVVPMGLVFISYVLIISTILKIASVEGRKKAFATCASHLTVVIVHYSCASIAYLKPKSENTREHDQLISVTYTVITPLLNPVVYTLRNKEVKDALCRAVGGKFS
How it was run: as §1

O10J1 M62I = system: T6, O10J1 M62I
T6 sequence (whole entry): T5 sequence (whole entry) with M103I
How it was run: as §1

O10J3 Q235R E319G = system: T7, O10J3 Q235R E319G
T7 sequence (whole entry): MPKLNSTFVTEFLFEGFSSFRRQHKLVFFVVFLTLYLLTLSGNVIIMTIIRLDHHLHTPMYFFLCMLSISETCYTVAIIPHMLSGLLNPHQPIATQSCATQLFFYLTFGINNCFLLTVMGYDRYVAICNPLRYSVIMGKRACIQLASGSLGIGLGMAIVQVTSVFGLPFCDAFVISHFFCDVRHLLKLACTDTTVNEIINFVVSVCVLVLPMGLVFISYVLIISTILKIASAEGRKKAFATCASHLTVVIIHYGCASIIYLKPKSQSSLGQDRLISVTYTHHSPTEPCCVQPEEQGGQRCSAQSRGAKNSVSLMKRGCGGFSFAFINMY
How it was run: as §1

O10P1 R195K = system: T8, O10P1 R195K
T8 sequence (whole entry): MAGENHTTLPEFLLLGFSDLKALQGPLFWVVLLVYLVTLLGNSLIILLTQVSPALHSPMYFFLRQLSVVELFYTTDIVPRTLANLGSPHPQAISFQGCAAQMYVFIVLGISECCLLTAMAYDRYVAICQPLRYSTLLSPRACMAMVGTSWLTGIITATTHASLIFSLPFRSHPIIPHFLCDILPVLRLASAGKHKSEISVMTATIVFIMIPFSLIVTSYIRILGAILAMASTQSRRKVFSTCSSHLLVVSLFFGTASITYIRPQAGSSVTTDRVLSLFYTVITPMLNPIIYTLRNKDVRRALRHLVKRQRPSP
How it was run: as §1

O10Q1 E12D = system: T9, O10Q1 E12D
T9 sequence (whole entry): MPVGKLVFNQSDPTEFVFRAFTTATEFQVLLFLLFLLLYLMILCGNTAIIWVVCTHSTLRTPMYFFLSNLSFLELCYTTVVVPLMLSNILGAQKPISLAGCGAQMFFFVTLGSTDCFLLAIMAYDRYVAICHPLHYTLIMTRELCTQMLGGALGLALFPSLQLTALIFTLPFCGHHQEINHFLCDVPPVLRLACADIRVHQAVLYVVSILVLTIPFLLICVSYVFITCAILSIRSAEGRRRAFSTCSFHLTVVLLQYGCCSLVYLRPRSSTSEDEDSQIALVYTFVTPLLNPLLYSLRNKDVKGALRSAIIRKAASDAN
How it was run: as §1

O10Q1 Q10R E12D = system: T10, O10Q1 Q10R E12D
T10 sequence (whole entry): T9 sequence (whole entry) with Q10R
How it was run: as §1

O10R2 I170L = system: T11, O10R2 I170L
T11 sequence (whole entry): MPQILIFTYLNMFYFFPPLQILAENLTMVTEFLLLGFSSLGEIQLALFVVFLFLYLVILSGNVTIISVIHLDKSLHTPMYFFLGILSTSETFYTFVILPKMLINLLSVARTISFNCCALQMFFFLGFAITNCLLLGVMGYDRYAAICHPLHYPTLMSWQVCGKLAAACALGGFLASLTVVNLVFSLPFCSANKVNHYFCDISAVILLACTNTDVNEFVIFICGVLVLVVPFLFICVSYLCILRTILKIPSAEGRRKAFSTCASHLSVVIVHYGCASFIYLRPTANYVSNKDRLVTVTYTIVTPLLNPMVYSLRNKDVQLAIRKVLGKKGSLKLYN
How it was run: as §1

O10T2 I137M = system: T12, O10T2 I137M
T12 sequence (whole entry): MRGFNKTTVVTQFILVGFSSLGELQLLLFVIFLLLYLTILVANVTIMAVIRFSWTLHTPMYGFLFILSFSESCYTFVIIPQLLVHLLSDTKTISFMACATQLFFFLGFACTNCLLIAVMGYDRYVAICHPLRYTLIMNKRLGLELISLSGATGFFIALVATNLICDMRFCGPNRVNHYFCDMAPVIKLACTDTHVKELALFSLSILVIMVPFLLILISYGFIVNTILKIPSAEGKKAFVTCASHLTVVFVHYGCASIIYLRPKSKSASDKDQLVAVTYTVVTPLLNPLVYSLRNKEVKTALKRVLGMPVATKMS
How it was run: as §1

O10V1 Q123R = system: T13, O10V1 Q123R
T13 sequence (whole entry): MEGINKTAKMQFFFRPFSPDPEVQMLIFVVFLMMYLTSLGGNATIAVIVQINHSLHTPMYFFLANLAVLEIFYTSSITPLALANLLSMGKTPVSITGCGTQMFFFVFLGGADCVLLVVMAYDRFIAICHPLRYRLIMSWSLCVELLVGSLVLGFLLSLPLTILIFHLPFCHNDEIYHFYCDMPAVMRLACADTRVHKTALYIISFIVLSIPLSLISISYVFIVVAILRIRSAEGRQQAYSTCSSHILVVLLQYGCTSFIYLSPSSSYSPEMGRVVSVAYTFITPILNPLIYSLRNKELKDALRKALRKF
How it was run: as §1

O10X1 N4T R181S = system: T14, O10X1 N4T R181S
T14 sequence (whole entry): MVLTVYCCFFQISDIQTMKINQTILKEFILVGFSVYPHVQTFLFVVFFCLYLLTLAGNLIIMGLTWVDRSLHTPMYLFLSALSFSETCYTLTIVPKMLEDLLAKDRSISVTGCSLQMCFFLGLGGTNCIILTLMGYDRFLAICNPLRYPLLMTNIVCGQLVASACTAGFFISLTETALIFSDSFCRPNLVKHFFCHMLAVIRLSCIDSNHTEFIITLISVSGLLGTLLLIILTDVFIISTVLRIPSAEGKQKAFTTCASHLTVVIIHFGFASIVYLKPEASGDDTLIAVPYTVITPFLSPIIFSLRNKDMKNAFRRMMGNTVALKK
How it was run: as §1

O11G2 F3I I99N V116I = system: T15, O11G2 F3I I99N V116I
T15 sequence (whole entry): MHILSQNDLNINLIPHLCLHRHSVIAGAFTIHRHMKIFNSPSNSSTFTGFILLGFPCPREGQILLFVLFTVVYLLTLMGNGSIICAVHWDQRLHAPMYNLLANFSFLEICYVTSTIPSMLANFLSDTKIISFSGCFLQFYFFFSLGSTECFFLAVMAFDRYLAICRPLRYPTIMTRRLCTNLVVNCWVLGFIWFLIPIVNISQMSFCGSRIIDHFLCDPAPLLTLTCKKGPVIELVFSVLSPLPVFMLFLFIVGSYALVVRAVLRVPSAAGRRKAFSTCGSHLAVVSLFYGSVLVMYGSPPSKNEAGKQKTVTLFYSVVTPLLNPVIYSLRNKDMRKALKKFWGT
How it was run: as §1

O11H1 M240V = system: T16, O11H1 M240V
T16 sequence (whole entry): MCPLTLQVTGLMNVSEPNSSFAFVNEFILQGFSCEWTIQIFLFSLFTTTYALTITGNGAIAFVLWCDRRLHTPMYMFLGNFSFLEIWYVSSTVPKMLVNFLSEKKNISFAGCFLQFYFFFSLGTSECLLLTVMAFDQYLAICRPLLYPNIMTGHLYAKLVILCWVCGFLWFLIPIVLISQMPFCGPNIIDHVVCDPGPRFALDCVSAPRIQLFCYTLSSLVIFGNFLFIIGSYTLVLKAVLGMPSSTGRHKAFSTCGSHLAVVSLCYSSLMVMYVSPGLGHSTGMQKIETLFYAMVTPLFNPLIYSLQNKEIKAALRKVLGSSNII
How it was run: as §1

O11H6 I107T = system: T17, O11H6 I107T
T17 sequence (whole entry): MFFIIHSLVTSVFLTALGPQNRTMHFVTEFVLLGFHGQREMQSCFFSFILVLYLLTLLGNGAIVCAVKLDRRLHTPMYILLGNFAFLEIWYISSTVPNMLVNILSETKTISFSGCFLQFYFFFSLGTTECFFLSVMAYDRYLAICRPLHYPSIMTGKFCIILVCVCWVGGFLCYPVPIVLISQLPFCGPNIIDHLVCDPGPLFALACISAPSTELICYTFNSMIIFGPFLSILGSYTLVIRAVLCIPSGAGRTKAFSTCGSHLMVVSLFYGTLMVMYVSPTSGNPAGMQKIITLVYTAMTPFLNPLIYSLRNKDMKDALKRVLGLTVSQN
How it was run: as §1

O11HC C156Y V240M = system: T18, O11HC C156Y V240M
T18 sequence (whole entry): T16 sequence (whole entry) with S33T, R68W, V240M
How it was run: as §1

O12D2 S104F = system: T19, O12D2 S104F
T19 sequence (whole entry): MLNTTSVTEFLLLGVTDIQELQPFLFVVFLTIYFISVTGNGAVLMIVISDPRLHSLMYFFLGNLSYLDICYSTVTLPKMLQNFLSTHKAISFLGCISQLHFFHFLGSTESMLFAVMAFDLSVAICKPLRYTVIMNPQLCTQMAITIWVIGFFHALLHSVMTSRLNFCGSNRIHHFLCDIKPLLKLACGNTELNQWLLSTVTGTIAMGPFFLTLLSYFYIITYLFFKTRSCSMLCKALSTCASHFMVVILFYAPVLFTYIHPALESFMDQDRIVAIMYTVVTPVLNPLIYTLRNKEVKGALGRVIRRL
How it was run: as §1

O13C2 H6Q = system: T20, O13C2 H6Q
T20 sequence (whole entry): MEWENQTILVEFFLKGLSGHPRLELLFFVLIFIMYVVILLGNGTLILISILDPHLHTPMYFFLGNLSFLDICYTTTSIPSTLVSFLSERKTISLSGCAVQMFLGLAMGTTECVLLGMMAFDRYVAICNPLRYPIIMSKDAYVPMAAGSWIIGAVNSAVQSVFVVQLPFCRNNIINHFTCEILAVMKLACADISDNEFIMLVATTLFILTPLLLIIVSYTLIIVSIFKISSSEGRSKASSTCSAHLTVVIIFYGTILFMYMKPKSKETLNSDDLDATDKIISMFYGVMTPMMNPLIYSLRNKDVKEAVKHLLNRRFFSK
How it was run: as §1

Measured: odorant receptor agonist call

CCC1OC(=O)C(O)=C1C (stereo not given)
inactive: all assays above

CC1=C(O)C(=O)C(C)O1 (stereo not given)
inactive: all assays above

CCC1OC(C)=C(O)C1=O (stereo not given)
inactive: all assays above

CC1=NC(C)C(C)S1 (stereo not given)
inactive: all assays above

CCCCCCC=CCCC=O
inactive: all assays above

CC1=C(O)C(=O)OC1C (stereo not given)
inactive: all assays above

Cc1cnc(C)c(C)n1
inactive: all assays above

CCCC(S)CCOC(C)=O (stereo not given)
inactive: all assays above
